25 compounds from ChEMBL document CHEMBL4364301 (Eur J Med Chem, 2019) can be followed below.

Holding throughout (assay type): functional
Assay [1] concerns CWR22R. Kind of assay: Antiproliferative activity against human 22Rv1 cells assessed as reduction in cell growth incubated for 96 hrs by propidium iodide based 2D monolayer assay. The settings on record: for IC50: 22Rv1, 96 h. Put shortly:
(§1)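 After 24 h recovery, compound in medium or medium alone (control wells) was added at 10 half-log concentrations from 0.0032 to 100 µM, in triplicate, with at most 0.3% DMSO. After 96 h, wells were PBS-washed, stained with 7 µg/ml PI and 0.1% Triton X-100, and fluorescence read at 530/620 nm. IC50 came from a 4-parameter fit, geometric mean.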

The subject of assay [2] is VCaP. Description: Antiproliferative activity against human VCaP cells assessed as reduction in cell growth incubated for 96 hrs by propidium iodide based 2D monolayer assay. Put shortly:
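VCaP cells in RPMI 1640 with 10% FCS at 37 °C, 5% CO2, seeded 4,000–20,000 cells/well and left 24 h before dosing. Compounds from DMSO stocks were diluted in half-log steps in medium, 10 concentrations 0.0032–100 μM, triplicate wells, max 0.3% DMSO. After 96 h, cells were washed, stained with 7 μg/ml propidium iodide plus 0.1% Triton X-100 for 1–2 h at room temperature, and fluorescence read at ex 530/em 620 nm.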

Assay [3] has as its system DU-145. Description: Antiproliferative activity against human DU145 cells assessed as reduction in cell growth incubated for 96 hrs by propidium iodide based 2D monolayer assay. The settings on record: for IC50: DU-145, 96 h. Put shortly:
as §1

The test system of assay [4] is LNCaP. Description: Antiproliferative activity against human LNCAP cells assessed as reduction in cell growth incubated for 96 hrs by propidium iodide based 2D monolayer assay. A digest of the protocol: as §1

Usually IC50 stands for the midpoint of a concentration-inhibition curve.

With `CC(O)(CS(=O)(=O)c1ccc(F)cc1)C(=O)Nc1cccc(S(F)(F)(F)(F)F)c1` (racemic), the IC50 is 38.9 µM in assay [1], 37.9 µM in assay [2], 48.8 µM in assay [3] and 32.6 µM in assay [4].

For the compound `CC(O)(COc1cccc(C(F)(F)C(F)(F)F)c1)C(=O)Nc1cc(C(F)(F)F)cc(C(F)(F)F)c1` (racemic), the IC50 in assay [1] was 4.1 µM; in assay [2] it was 9.5 µM; in assay [3], 8.5 µM; in assay [4] it was 4.4 µM.

In the case of `CC(O)(CS(=O)(=O)c1ccc(S(F)(F)(F)(F)F)cc1)C(=O)Nc1ccc([N+](=O)[O-])cc1C(F)(F)F` (racemic), the IC50 was 18.7 µM in assay [1], 28.6 µM in assay [2], 17.7 µM in assay [3] and 12.5 µM in assay [4].

On to `CC(O)(CS(=O)(=O)c1cccc(S(F)(F)(F)(F)F)c1)C(=O)Nc1ccc([N+](=O)[O-])cc1C(F)(F)F` (racemic), for which the IC50 turned out to be 100 µM in assay [1], 100 µM in assay [2], 100 µM in assay [3] and 6.5 µM in assay [4].

For `CC(O)(CS(=O)(=O)c1ccccc1OC(F)(F)F)C(=O)Nc1ccc(S(F)(F)(F)(F)F)cc1` (racemic), the IC50 is 16 µM in assay [1], 19.9 µM in assay [2], 19.5 µM in assay [3] and 12.7 µM in assay [4].

`CC(O)(CS(=O)(=O)c1cccc(C(F)(F)F)c1)C(=O)Nc1ccc(S(F)(F)(F)(F)F)cc1` (racemic): the IC50 in assay [1] worked out at 23.8 µM; in assay [2], 32 µM; in assay [3], 31.9 µM; in assay [4], 21 µM.

As to `CC(O)(CS(=O)(=O)c1cccc(S(F)(F)(F)(F)F)c1)C(=O)Nc1ccc(S(F)(F)(F)(F)F)cc1` (racemic), the IC50 in assay [1] amounted to 39.9 µM; in assay [2], 24.8 µM; in assay [3], 34 µM; in assay [4], 31.3 µM.

As to `CC(O)(CS(=O)(=O)c1ccc(C(F)(F)F)cc1)C(=O)Nc1ccc(S(F)(F)(F)(F)F)cc1` (racemic), the IC50 was 28.9 µM in assay [1], 27.7 µM in assay [2], 29.3 µM in assay [3] and 20.7 µM in assay [4].

With `CC(O)(COc1cccc(C(F)(F)C(F)(F)F)c1)C(=O)Nc1ccc(C(F)(F)F)cc1` (racemic), the IC50 in assay [1] amounted to 3.6 µM; in assay [2] it was 8.1 µM; in assay [3] it was 7.6 µM; in assay [4], 3.9 µM.

For `CC(O)(CS(=O)(=O)c1ccc(OC(F)(F)F)cc1)C(=O)Nc1cccc(S(F)(F)(F)(F)F)c1` (racemic), the IC50 in assay [1] was determined as 31.2 µM; in assay [2], 15.1 µM; in assay [3], 35.6 µM; in assay [4], 10.7 µM.

Turning to `CC(O)(CS(=O)(=O)c1cccc(C(F)(F)F)c1)C(=O)Nc1cccc(S(F)(F)(F)(F)F)c1` (racemic), the IC50 in assay [1] turned out to be 24.6 µM; in assay [2], 35.5 µM; in assay [3] it was 37.3 µM; in assay [4], 21.8 µM.

Consider `CC(O)(CS(=O)(=O)c1ccc(S(F)(F)(F)(F)F)cc1)C(=O)Nc1cccc(S(F)(F)(F)(F)F)c1` (racemic), for which the IC50 is 12.3 µM in assay [1], 17.2 µM in assay [2], 17.4 µM in assay [3] and 11.7 µM in assay [4].

Regarding `CC(O)(CS(=O)(=O)c1cc(C(F)(F)F)cc(C(F)(F)F)c1)C(=O)Nc1cccc(S(F)(F)(F)(F)F)c1` (racemic), the IC50 in assay [1] turned out to be 9.3 µM; in assay [2] it was 10.4 µM; in assay [3], 13.7 µM; in assay [4], 9.7 µM.

As for `CC(O)(CS(=O)(=O)c1ccccc1C(F)(F)F)C(=O)Nc1cccc(S(F)(F)(F)(F)F)c1` (racemic), the IC50 in assay [1] amounted to 27.7 µM; in assay [2], 40.8 µM; in assay [3], 27.3 µM; in assay [4], 24.9 µM.

Turning to `CC(O)(CS(=O)(=O)c1ccc(OC(F)(F)F)cc1)C(=O)Nc1ccc(S(F)(F)(F)(F)F)cc1` (racemic), the IC50 in assay [1] amounted to 51.9 µM; in assay [2] it was 95.8 µM; in assay [3], 39.3 µM; in assay [4] it was 92.8 µM.

On to `CC(O)(CS(=O)(=O)c1ccccc1C(F)(F)F)C(=O)Nc1ccc(S(F)(F)(F)(F)F)cc1` (racemic), for which the IC50 in assay [1] was 17.4 µM; in assay [2], 23.8 µM; in assay [3] it was 29.4 µM; in assay [4], 10.8 µM.

Regarding `CC(O)(CS(=O)(=O)c1cc(C(F)(F)F)cc(C(F)(F)F)c1)C(=O)Nc1ccc(S(F)(F)(F)(F)F)cc1` (racemic), the IC50 was found to be 12.7 µM in assay [1], 15.8 µM in assay [2], 24.4 µM in assay [3] and 13.3 µM in assay [4].

Take `CC(O)(CS(=O)(=O)c1ccc(S(F)(F)(F)(F)F)cc1)C(=O)Nc1ccc(S(F)(F)(F)(F)F)cc1` (racemic): the IC50 came to 17.3 µM in assay [1], 15.7 µM in assay [2], 28.9 µM in assay [3] and 29.2 µM in assay [4].

As to `CC(O)(COc1cc(C(F)(F)F)cc(C(F)(F)F)c1)C(=O)Nc1cccc(C(F)(F)C(F)(F)F)c1` (racemic), the IC50 is 4.5 µM in assay [1], 8 µM in assay [2], 9.8 µM in assay [3] and 4.7 µM in assay [4].

For the compound `CC(O)(CS(=O)(=O)c1cccc(S(F)(F)(F)(F)F)c1)C(=O)Nc1cccc(S(F)(F)(F)(F)F)c1` (racemic), the IC50 in assay [1] came to 15.4 µM; in assay [2] it was 19 µM; in assay [3], 29.4 µM; in assay [4] it was 11.7 µM.

In the case of `CC(O)(CS(=O)(=O)c1cccc(OC(F)(F)F)c1)C(=O)Nc1ccc(S(F)(F)(F)(F)F)cc1` (racemic), the IC50 in assay [1] worked out at 22.4 µM; in assay [2] it was 23.7 µM; in assay [3] it was 26.5 µM; in assay [4] it was 21.7 µM.

On to `CC(O)(CS(=O)(=O)c1ccc(F)cc1)C(=O)Nc1ccc(S(F)(F)(F)(F)F)cc1` (racemic), for which the IC50 worked out at 20.6 µM in assay [1], 34.2 µM in assay [2], 27.7 µM in assay [3] and 18.2 µM in assay [4].

With `CC(O)(CS(=O)(=O)c1cccc(OC(F)(F)F)c1)C(=O)Nc1cccc(S(F)(F)(F)(F)F)c1` (racemic), the IC50 in assay [1] turned out to be 20.1 µM; in assay [2], 20.2 µM; in assay [3], 31.5 µM; in assay [4], 15.1 µM.

For the compound `CC(O)(CS(=O)(=O)c1ccccc1OC(F)(F)F)C(=O)Nc1cccc(S(F)(F)(F)(F)F)c1` (racemic), the IC50 was determined as 17.1 µM in assay [1], 13.9 µM in assay [2], 29.1 µM in assay [3] and 9 µM in assay [4].

For the compound `CC(O)(CS(=O)(=O)c1ccc(F)cc1)C(=O)Nc1ccc(C#N)c(C(F)(F)F)c1` (racemic) [BICALUTAMIDE], the Activity result in assay [1], in assay [2], in assay [3] and in assay [4] was “Dose-dependent effect” in each case.
